Test results reported in ChEMBL document CHEMBL4622983, “Structure-Activity Relationship Studies of α-Ketoamides as Inhibitors of the Phospholipase A and Acyltransferase Enzyme Family” (J Med Chem, 2020).
The source made the active and inactive calls. The rule behind the calls is not given here.

Assays:
[1] = target: Cytosolic phospholipase A2 delta (Homo sapiens) (UniProt Q86XP0); assay: Inhibition of human PLA2G4D expressed in HEK293T cell lysates at 10 uM preincubated for 30 mins followed by FP-TAMRA addition and measured after 20 mins by SDS-PAGE based competitive ABPP analysis; assay type: cell-free; conditions: HEK-293T
Cytosolic phospholipase A2 delta (Homo sapiens), sequence (Q86XP0 whole entry): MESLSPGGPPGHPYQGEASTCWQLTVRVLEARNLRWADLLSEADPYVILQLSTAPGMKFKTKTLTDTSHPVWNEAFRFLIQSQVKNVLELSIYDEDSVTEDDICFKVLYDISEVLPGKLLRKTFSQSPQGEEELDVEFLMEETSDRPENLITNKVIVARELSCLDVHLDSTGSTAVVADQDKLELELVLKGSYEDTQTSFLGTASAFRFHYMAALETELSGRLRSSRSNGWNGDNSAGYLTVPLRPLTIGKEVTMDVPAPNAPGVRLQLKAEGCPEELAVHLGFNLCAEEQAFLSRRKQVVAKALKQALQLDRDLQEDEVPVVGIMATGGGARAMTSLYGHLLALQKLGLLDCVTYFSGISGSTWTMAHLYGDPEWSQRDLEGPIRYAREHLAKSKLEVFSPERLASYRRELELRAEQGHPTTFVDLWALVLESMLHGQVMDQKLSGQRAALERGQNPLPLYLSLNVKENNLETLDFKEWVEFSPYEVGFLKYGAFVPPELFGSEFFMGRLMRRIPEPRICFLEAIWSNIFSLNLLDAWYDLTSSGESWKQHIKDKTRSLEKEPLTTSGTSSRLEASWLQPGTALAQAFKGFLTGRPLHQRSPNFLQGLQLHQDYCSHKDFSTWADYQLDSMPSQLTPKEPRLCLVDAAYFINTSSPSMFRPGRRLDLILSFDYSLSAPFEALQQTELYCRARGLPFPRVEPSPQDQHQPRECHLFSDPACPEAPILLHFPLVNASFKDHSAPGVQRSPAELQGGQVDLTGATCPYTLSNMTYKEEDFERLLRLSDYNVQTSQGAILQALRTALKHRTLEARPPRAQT
Summary of the method: (§1)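 hPLA2G4B, C or D-overexpressing membrane lysate (1 μg/μL) preincubated with inhibitor for 30 min at rt. FP-TAMRA 500 nM added for 20 min at rt. In-gel fluorescence after SDS-PAGE, normalized to Coomassie.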

U2OS [2] = assay: Downregulation of N-palmitoylethanolamine level in human U2OS cells at 10 uM after 4 hrs by LC-MS/MS analysis; assay type: functional, cell-based
Summary of the method: (§2)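 U2OS cells transfected with PLAAT2, PLAAT5 or empty vector (PEI, 1:5 plasmid/PEI). At 24 h, switched to serum-free medium with 10 μM compound (0.1% DMSO) or DMSO for 4 h at 37 °C. Pellets extracted with MTBE against deuterated internal standards. NAEs, 2-AG and free fatty acids quantified by LC–MS/MS, normalized to live cell count. Four biological replicates; one-way ANOVA.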

[3] = target: T1, Phospholipase A and acyltransferase 4 (Homo sapiens, UniProt Q9UL19); assay: Inhibition of full-length C-terminal FLAG-tagged human PLAAT4 expressed in HEK293T cell lysate preincubated for 30 mins followed by MB064 addition and measured after 20 mins by SDS-PAGE based ABPP analysis; assay type: cell-free, HEK-293T
T1 sequence (Q9UL19 whole entry): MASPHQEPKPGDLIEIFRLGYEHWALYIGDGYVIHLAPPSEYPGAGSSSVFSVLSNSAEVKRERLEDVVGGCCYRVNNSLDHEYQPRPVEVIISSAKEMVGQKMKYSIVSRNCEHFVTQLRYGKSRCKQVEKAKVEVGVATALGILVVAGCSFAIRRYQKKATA
Summary of the method: (§3)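 Dose–response competitive ABPP on cytosol only, from HEK293T overexpressing FLAG-tagged PLAAT. Inhibitor 30 min rt, then MB064 20 min rt. PLAAT2 0.25 μg/μL with 250 nM probe; PLAAT3 0.5 μg/μL with 250 nM; PLAAT4 and PLAAT5 1 μg/μL with 500 nM. Fluorescence normalized to Coomassie. IC50 from curves, reported as pIC50 ± SEM, n = 3.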

[4] = target: Monoacylglycerol lipase ABHD6 (Mus musculus) (UniProt Q8R2Y0); assay: Inhibition of mouse brain membrane ABHD6 assessed as enzyme remaining activity at 10 uM preincubated for 30 mins followed by MB064 or FP-TAMRA addition and measured after 15 mins by SDS-PAGE based ABPP analysis relative to control; assay type: cell membranes
Monoacylglycerol lipase ABHD6 (Mus musculus), sequence (Q8R2Y0 whole entry): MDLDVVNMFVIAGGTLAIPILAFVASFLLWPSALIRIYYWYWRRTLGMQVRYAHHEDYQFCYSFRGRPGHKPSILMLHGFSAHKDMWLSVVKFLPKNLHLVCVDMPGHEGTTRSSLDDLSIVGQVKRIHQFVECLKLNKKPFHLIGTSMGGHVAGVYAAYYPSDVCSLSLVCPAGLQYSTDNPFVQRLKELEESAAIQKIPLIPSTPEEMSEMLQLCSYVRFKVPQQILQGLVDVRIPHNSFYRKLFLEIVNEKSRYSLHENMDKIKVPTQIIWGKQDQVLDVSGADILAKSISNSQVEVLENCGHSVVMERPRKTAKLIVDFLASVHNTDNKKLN
Summary of the method: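 Mouse brain membrane proteome (2 μg/μL) preincubated with 10 μM inhibitor for 30 min at rt. Then MB064 250 nM or FP-TAMRA 500 nM for 15 min at rt. Resolved on 10% SDS-PAGE, fluorescence normalized to Coomassie. Reported as % remaining activity ± SD, n = 3.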

[5] = target: T2, Phospholipase A and acyltransferase 5 (Homo sapiens) (UniProt Q96KN8); assay: Inhibition of full-length C-terminal FLAG-tagged human PLAAT5 expressed in human U2OS cells assessed as reduction in absolute N-palmitoylethanolamine level at 10 uM incubated for 4 hrs by LC-MS/MS analysis; assay type: cell-based; summary of the method: as §2
T2 sequence (whole entry): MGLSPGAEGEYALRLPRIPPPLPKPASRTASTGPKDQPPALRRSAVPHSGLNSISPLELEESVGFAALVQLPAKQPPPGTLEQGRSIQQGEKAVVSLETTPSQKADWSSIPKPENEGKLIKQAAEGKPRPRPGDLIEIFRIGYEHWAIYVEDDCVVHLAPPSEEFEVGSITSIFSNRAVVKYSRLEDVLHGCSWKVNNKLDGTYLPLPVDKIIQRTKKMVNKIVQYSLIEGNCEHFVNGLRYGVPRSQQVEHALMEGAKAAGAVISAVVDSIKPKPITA

U2OS [6] = assay: Downregulation of N-arachidonoylethanolamine level in human U2OS cells at 10 uM after 4 hrs by LC-MS/MS analysis; assay type: functional, cell-based; summary of the method: as §2
U2OS [7] = assay: Inhibition of serine hydrolase in human U2OS cytosolic fraction at 10 uM preincubated for 30 mins followed by MB064 addition and measured after 15 mins by SDS-PAGE based competitive ABPP analysis
Summary of the method: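 U2OS cytosol or membrane lysate at 2.5 μg/μL, pretreated with inhibitor or DMSO vehicle for 30 min at rt. Probe then added for 15 min at rt: MB064 at 2 μM or FP-TAMRA at 500 nM. Samples denatured in Laemmli buffer and resolved by SDS-PAGE. In-gel fluorescence scanned at Cy3/Cy5 settings and normalized to Coomassie staining.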

[8] = target: T3, Phospholipase A and acyltransferase 2 (Homo sapiens) (UniProt Q9NWW9); assay: Inhibition of full-length C-terminal FLAG-tagged human PLAAT2 expressed in human U2OS cells assessed as reduction in absolute N-eicosapentaenoylethanolamine level at 10 uM incubated for 4 hrs by LC-MS/MS analysis; assay type: cell-based; summary of the method: as §2
T3 sequence (whole entry): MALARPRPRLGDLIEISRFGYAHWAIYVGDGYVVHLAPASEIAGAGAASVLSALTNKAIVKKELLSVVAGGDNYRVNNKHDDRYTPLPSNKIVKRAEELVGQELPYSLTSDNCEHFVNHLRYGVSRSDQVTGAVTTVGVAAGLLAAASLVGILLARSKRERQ

[9] = target: T2, Phospholipase A and acyltransferase 5 (Homo sapiens); assay: Inhibition of full-length C-terminal FLAG-tagged human PLAAT5 expressed in human U2OS cells assessed as reduction in absolute N-linoleoylethanolamine level at 10 uM incubated for 4 hrs by LC-MS/MS analysis; assay type: cell-based; summary of the method: as §2
[10] = target: T4, Phospholipase A and acyltransferase 5 (Homo sapiens, UniProt Q96KN8); assay: Inhibition of full-length C-terminal FLAG-tagged human PLAAT5 expressed in HEK293T cell lysate preincubated for 30 mins followed by MB064 addition and measured after 20 mins by SDS-PAGE based ABPP analysis; assay type: cell-free, HEK-293T; summary of the method: as §3
T4 sequence (Q96KN8 whole entry): T2 sequence (whole entry)

U2OS [11] = assay: Downregulation of N-stearoylethanolamine level in human U2OS cells at 10 uM after 4 hrs by LC-MS/MS analysis; assay type: functional, cell-based; summary of the method: as §2
[12] = target: T3, Phospholipase A and acyltransferase 2 (Homo sapiens); assay: Inhibition of full-length C-terminal FLAG-tagged human PLAAT2 expressed in human U2OS cells assessed as reduction in absolute N-docosahexaenoylethanolamine level at 10 uM incubated for 4 hrs by LC-MS/MS analysis; assay type: cell-based; summary of the method: as §2
[13] = target: T2, Phospholipase A and acyltransferase 5 (Homo sapiens); assay: Inhibition of full-length C-terminal FLAG-tagged human PLAAT5 expressed in human U2OS cells assessed as reduction in absolute N-stearoylethanolamine level at 10 uM incubated for 4 hrs by LC-MS/MS analysis; assay type: cell-based; summary of the method: as §2
[14] = target: Cytosolic phospholipase A2 beta (Homo sapiens) (UniProt P0C869); assay: Inhibition of human PLA2G4B expressed in HEK293T cell lysates at 10 uM preincubated for 30 mins followed by FP-TAMRA addition and measured after 20 mins by SDS-PAGE based competitive ABPP analysis; assay type: cell-free; conditions: HEK-293T; summary of the method: as §1
Cytosolic phospholipase A2 beta (Homo sapiens), sequence (P0C869 whole entry): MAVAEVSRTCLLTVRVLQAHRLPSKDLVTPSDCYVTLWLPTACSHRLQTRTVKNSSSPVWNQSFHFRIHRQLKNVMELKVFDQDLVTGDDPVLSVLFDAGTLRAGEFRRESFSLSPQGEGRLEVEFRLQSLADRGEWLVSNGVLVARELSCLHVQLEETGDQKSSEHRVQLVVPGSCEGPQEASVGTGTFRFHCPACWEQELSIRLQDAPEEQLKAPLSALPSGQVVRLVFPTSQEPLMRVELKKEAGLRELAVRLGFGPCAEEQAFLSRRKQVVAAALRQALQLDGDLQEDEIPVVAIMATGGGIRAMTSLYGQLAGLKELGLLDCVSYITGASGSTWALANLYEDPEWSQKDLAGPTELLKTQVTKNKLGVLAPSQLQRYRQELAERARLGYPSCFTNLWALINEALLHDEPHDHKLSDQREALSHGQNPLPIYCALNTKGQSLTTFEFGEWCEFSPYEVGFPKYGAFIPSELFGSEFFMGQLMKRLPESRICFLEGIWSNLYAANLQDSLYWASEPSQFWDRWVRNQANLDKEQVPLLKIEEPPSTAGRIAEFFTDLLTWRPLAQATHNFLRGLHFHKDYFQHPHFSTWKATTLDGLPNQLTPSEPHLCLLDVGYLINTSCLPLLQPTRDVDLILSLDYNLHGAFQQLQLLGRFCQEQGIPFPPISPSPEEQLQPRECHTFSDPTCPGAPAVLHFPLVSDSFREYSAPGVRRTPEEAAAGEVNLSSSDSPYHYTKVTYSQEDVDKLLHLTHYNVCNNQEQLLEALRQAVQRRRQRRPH

[15] = target: Monoglyceride lipase (Homo sapiens) (UniProt Q99685); assay: Inhibition of human MAGL expressed in HEK293 cells assessed as enzyme remaining activity at 10 uM measured by natural substrate-based fluorescence assay relative to control
Monoglyceride lipase (Homo sapiens), sequence (Q99685 whole entry): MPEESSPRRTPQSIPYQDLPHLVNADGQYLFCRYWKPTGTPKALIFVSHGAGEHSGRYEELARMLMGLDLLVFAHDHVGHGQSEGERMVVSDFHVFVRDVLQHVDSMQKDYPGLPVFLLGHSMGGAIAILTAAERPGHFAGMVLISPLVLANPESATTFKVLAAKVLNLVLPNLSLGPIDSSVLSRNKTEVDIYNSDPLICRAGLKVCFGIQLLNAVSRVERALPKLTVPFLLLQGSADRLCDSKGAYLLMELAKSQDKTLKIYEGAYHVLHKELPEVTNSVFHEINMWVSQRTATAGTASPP

In the case of `O=C(CCCc1ccccc1)C(=O)NCCc1ccc(Oc2ccccc2)cc1`, the inhibition [1] is reported as “inactive”, the inhibition (U2OS [2]) is reported as “inactive” and the IC50 [3] is reported as 50.1 nM. For the same compound, the Activity [4] was 92%, the inhibition [5] was “Active” and the inhibition (U2OS [6]) was “inactive”. The inhibition (U2OS [7]) was “inactive”, the inhibition [8] was “Active” and the inhibition [9] was “Active”. For the same compound, the IC50 [10] was 39.8 nM, the inhibition (U2OS [11]) was “inactive” and the inhibition [12] was “Active”. The inhibition [13] was “Active”, the inhibition [14] was “inactive” and the Activity [15] was 105%.
